Data taken from ChEMBL document CHEMBL1127496, “The structural basis of camptothecin interactions with human serum albumin: impact on drug stability” (J Med Chem, 1994).

How the values were obtained:
[1] = species: Homo sapiens; assay: Excited-state lifetime value for carboxylate form of compound bound to human serum albumin; assay type: ADME; conditions: in vitro
In short: (§1)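 Phase-shift lifetimes, 30 MHz modulation, no polarizers, long-pass emission filters, in PBS pH 7.4 at 37 °C. Drug 20 μM (lactone or carboxylate form) titrated with HSA. Lifetimes corrected for HSA background (τH 3.2 ns, fH weighting). Bound lifetime τB extrapolated to infinite HSA by nonlinear least-squares fit to τC = τB + b·exp(−c[HSA]). Triplicate runs.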

[2] = Excited-state lifetime value for free lactone form of compound in solution; assay type: ADME
In short: (§2)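 Phase-shift fluorescence lifetime, 30 MHz modulated excitation, no polarizers, long-pass emission filters. Measured on 20 μM lactone or carboxylate form in HSA-free PBS, pH 7.40 ± 0.05, 37 °C. Carboxylate made by mixing DMSO stock 1:1 with PBS pH 10.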

[3] = species: Homo sapiens; assay: Excited-state lifetime value for lactone form of compound bound to human serum albumin; assay type: ADME; in short: as §1
[4] = Half-life in PBS buffer solution in the presence of human serum albumin; assay type: ADME; conditions: PBS buffer with human serum albumin
[5] = Half-life in PBS buffer solution in the absence of human serum albumin; assay type: ADME; conditions: PBS buffer without human serum albumin
In short: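 Lactone hydrolysis at 1 μM drug in PBS pH 7.40 ± 0.05, 37 °C, with or without 290 μM HSA. Aliquots taken at mixing and every 5 min, diluted in water, then run on C18 reversed-phase HPLC with fluorescence detection of lactone and carboxylate. t1/2 from nonlinear least-squares fit of lactone decay. At least three independent kinetic runs.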

[6] = Excited-state lifetime value for free carboxylate form of compound in solution; assay type: ADME; in short: as §2
[7] = target: T1, Albumin (Homo sapiens, UniProt P02768); assay: Association constant for the binding of the lactone form to human serum albumin;(M aa)e-1
T1 sequence (P02768 whole entry): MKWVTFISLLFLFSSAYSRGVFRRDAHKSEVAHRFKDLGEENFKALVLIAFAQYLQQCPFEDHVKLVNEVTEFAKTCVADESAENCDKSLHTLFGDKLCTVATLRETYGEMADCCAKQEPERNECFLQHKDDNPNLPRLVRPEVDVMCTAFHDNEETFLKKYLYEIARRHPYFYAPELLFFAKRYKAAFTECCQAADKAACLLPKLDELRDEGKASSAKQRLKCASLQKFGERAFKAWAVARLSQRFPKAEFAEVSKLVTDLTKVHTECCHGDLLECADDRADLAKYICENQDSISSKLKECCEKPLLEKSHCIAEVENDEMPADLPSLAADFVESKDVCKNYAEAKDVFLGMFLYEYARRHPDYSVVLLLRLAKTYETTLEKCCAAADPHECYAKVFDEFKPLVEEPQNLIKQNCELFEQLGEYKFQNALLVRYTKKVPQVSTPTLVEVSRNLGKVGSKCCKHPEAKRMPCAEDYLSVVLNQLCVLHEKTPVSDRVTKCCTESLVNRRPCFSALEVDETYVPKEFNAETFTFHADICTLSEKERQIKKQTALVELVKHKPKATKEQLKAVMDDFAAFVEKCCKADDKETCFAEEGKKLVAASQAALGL
In short: (§3)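 Fluorescence lifetime titration in PBS, pH 7.40 ± 0.05, 37 °C. Total drug 20 μM, lactone or carboxylate form (carboxylate stock made by mixing DMSO stock 1:1 with PBS pH 10), titrated with varying HSA. Phase-shift lifetimes at 30 MHz modulation. Free fraction (τ − τB)/(τF − τB) plotted against log amino-acid residue concentration. K and n obtained by nonlinear least-squares fit to K = [Db]/([Df][aa]^n).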

[8] = target: T1, Albumin; assay: Binding parameter of the carboxylate form to human serum albumin; n value; in short: as §3
[9] = target: T1, Albumin; assay: Association constant for the binding of the carboxylate form to human serum albumin;(M aa)e-1; in short: as §3
[10] = target: T1, Albumin; assay: Binding parameter of the lactone form to human serum albumin; n value; in short: as §3

Row | SMILES | T bound [1] [ns] | T free [2] [ns] | T bound [3] [ns] | half-life [4] [min] | half-life [5] [min] | T free [6] [ns] | K [7] | Activity [8] | K [9] | Activity [10]
1 | CCc1c2c(nc3ccc(C4CCN(C(=O)OC)CC4)cc13)-c1cc3c(c(=O)n1C2)COC(=O)C3(O)CC (stereo not drawn) | 4 | 3.7 | 3.7 | 29 | 25.6 | 4 | – | – | – | –
2 | CCC1(O)C(=O)OCc2c1cc1n(c2=O)Cc2cc3cc4c(cc3nc2-1)OCO4 (stereo not drawn) | 1.3 | 2 | 1.3 | 20.7 | 31.7 | 2.4 | 10 1/Maa | 1.7 | 2200 1/Maa | 1.3
3 | CCC1(O)C(=O)OCc2c1cc1n(c2=O)Cc2cc3c(Cl)c4c(cc3nc2-1)OCO4 (stereo not drawn) | 1.1 | 1.9 | 1.9 | 16.9 | 34.6 | 2.5 | – | 1.6 | 1200 1/Maa | –
4 | CCc1c2c(nc3ccc(O)cc13)-c1cc3c(c(=O)n1C2)COC(=O)[C@]3(O)CC [7-ETHYL-10-HYDROXYCAMPTOTHECIN] | – | – | – | – | 19.9 | – | – | – | – | –
5 | CC[C@@]1(O)C(=O)OCc2c1cc1n(c2=O)Cc2cc3c(N)cccc3nc2-1 [9-AMINOCAMPTOTHECIN] | – | – | – | 23.4 | 17.9 | – | – | – | – | –
6 | CC[C@@]1(O)C(=O)OCc2c1cc1n(c2=O)Cc2cc3ccccc3nc2-1 [CAMPTOTHECIN] | 1.3 | 4.2 | 2.7 | 12.5 | 23.8 | 4.3 | 30 1/Maa | 2.3 | 4700 1/Maa | 1.8
7 | CC[C@@]1(O)C(=O)OCc2c1cc1n(c2=O)Cc2cc3cc(O)ccc3nc2-1 [HYDROXYCAMPTOTHECIN] | 5.5 | 4 | 5.4 | 21.1 | 22.1 | 4 | 130 1/Maa | 1.7 | 260 1/Maa | 1.7
8 | CC[C@@]1(O)C(=O)OCc2c1cc1n(c2=O)Cc2cc3c(CN(C)C)c(O)ccc3nc2-1 [TOPOTECAN] | 6.1 | 6 | 6 | 28.9 | 22.8 | 6.1 | – | – | – | –
